Source: ChEMBL document CHEMBL4382272, “A Curcumin Degradation Product, 7-Norcyclopentadione, Formed by Aryl Migration and Loss of a Carbon from the Heptadienedione Chain” (J Nat Prod, 2018)
Values belong to the compound of their own block, whether it stands above or below them.

How the values were obtained:
[1] = Drug metabolism assessed as horseradish peroxidase-mediated oxidation by measuring bisdemethoxy-7-Norcyclopentadione formation at 50 uM after 1 hr in presence of H2O2 by LC-MS analysis; format: ADME; settings: armoracia rusticana
Summary of the method: (§1)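 HRP/H2O2 oxidation in 1 mL of 20 mM NH4OAc, pH 8, with 50 μM curcuminoid and 2.5 × 10−6 U horseradish peroxidase. H2O2 (40 μM) started the reaction, which ran 1 h at 37 °C. An aliquot was injected directly for negative-ion LC-MS.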

[2] = Drug level treated with demethoxy curcumin assessed as horseradish peroxidase-mediated oxidation at 50 uM after 1 hr in presence of H2O2 by LC-MS analysis; format: ADME; settings: armoracia rusticana; summary of the method: as §1
[3] = Drug metabolism in PMA-stimulated mouse RAW264.7 cells assessed as auto-oxidation by measuring 4''-O-methyl-7-norcyclopentadione formation at 10 uM after 30 mins by LC-MS analysis; format: ADME, cell-based; settings: raw264.7, 0.5 h
Summary of the method: (§2)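 RAW264.7 cells grown in DMEM with 10% FBS, seeded at 400 000 cells/well and attached overnight. They got PMA (stimulated lines) or EtOH vehicle for 5 min, then the test compound at 10 μM for 30 min. Supernatants were extracted on HLB cartridges, eluted with MeOH, dried under N2 and redissolved in MeCN/H2O 1:1. Analysis was negative-ion ESI LC-MS/MS in SRM mode.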

[4] = Drug metabolism assessed as horseradish peroxidase-mediated oxidation by measuring demethoxy-7-Norcyclopentadione formation at 50 uM after 1 hr in presence of H2O2 by LC-MS analysis; format: ADME; settings: armoracia rusticana; summary of the method: as §1
[5] = Drug level treated with curcumin at 50 uM by LC-MS analysis; format: physicochemical
[6] = Drug level in pH 7.4 buffer containing 50% H218O treated with curcumin at 50 uM by LC-MS analysis; format: physicochemical; settings: pH 7.4, 50 µM
Summary of the method: (§3)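 Oxygen-18 labelling in 200 μL of 20 mM NH4HCO3, pH 7.4, made with a 1:1 mix of H2O and H218O (97%). Curcumin was added at 50 μM and incubated 1 h at 37 °C. Aliquots went to negative-ion LC-MS without extraction.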

[7] = Drug metabolism in pH 7.4 buffer treated with curcumin at 50 uM by LC-MS analysis
[8] = Drug level in mouse RAW264.7 cells treated with curcumin at 10 uM after 30 mins by LC-MS analysis; format: ADME, cell-based; settings: raw264.7, 0.5 h; summary of the method: as §2
[9] = Drug level in PMA-stimulated mouse RAW264.7 cells treated with curcumin at 10 uM after 30 mins by LC-MS analysis; format: ADME, cell-based; settings: raw264.7, 0.5 h; summary of the method: as §2
[10] = Drug level in mouse RAW264.7 cells treated with 4'-O-methylcurcumin at 10 uM after 30 mins by LC-MS analysis; format: ADME, cell-based; settings: raw264.7, 0.5 h; summary of the method: as §2
[11] = Drug level in PMA-stimulated mouse RAW264.7 cells treated with 4'-O-methylcurcumin at 10 uM after 30 mins by LC-MS analysis; format: ADME, cell-based; settings: raw264.7, 0.5 h; summary of the method: as §2
[12] = Drug level treated with deuterated-demethoxy curcumin assessed as horseradish peroxidase-mediated oxidation at 50 uM after 1 hr in presence of H2O2 by LC-MS analysis; format: ADME; settings: armoracia rusticana; summary of the method: as §1
[13] = Drug metabolism assessed as horseradish peroxidase-mediated oxidation by measuring deuterated-demethoxy-7-Norcyclopentadione formation at 50 uM after 1 hr in presence of H2O2 by LC-MS analysis; format: ADME; settings: armoracia rusticana; summary of the method: as §1
[14] = Drug metabolism assessed as auto-oxidation by measuring 7-Norcyclopentadione formation at 50 uM by LC-MS analysis
[15] = Drug metabolism in pH 7.4 buffer containing 50% H218O assessed as auto-oxidation by measuring 7-Norcyclopentadione formation at 50 uM by LC-MS analysis; summary of the method: as §3
[16] = Drug metabolism in pH 7.4 buffer assessed as auto-oxidation by measuring 7-Norcyclopentadione formation at 50 uM by LC-MS analysis
[17] = Drug metabolism in PMA-stimulated mouse RAW264.7 cells assessed as auto-oxidation by measuring 7-Norcyclopentadione formation at 10 uM after 30 mins by LC-MS analysis; format: ADME, cell-based; settings: raw264.7, 0.5 h; summary of the method: as §2

SMILES: COc1cc(C2C(O)=CC(=O)C2C(O)c2ccc(O)cc2)ccc1O (configuration not stated)
Drug metabolism [2]: Metabolite_Detected

SMILES: COc1cc(/C=C/C(=O)/C=C(O)/C=C/c2ccc(OC)c(OC)c2)ccc1O
Drug metabolism [3]: Metabolite_Detected

SMILES: COc1cc(C(O)C2C(=O)C=C(O)C2c2ccc(O)c(OC)c2)ccc1O (configuration not stated)
Drug metabolism [5]: Metabolite_Detected
Drug metabolism [6]: Metabolite_Detected
Drug metabolism [7]: Metabolite detected
Drug metabolism [8]: Metabolite_Detected
Drug metabolism [9]: Metabolite_Detected

SMILES: COc1cc(C2C(O)=CC(=O)C2C(O)c2ccc(OC)c(OC)c2)ccc1O (configuration not stated)
Drug metabolism [10]: Metabolite_Detected
Drug metabolism [11]: Metabolite_Detected

SMILES: [2H]c1c([2H])c(C(O)C2C(=O)C=C(O)C2c2ccc(O)c(OC)c2)c([2H])c([2H])c1O (configuration not stated)
Drug metabolism [12]: Metabolite_Detected

The next lines start with results.

Drug metabolism [1]: Metabolite_Notdetected
SMILES: O=C(/C=C/c1ccc(O)cc1)CC(=O)/C=C/c1ccc(O)cc1 [BISDEMETHOXYCURCUMIN]

Drug metabolism [4]: Metabolite_Detected
SMILES: COc1cc(/C=C/C(=O)CC(=O)/C=C/c2ccc(O)cc2)ccc1O

Drug metabolism [13]: Metabolite_Detected
SMILES: [2H]c1c([2H])c(/C=C/C(=O)CC(=O)/C=C/c2ccc(O)c(OC)c2)c([2H])c([2H])c1O

Drug metabolism [17]: Metabolite_Detected
SMILES: COc1cc(/C=C/C(=O)CC(=O)/C=C/c2ccc(O)c(OC)c2)ccc1O [CURCUMIN]
Drug metabolism [14]: Metabolite detected
Drug metabolism [15]: Metabolite detected
Drug metabolism [16]: Metabolite detected
